Test results: ChEMBL document CHEMBL4049427, “Use of Molecular Modeling to Design Selective NTS2 Neurotensin Analogues” (J Med Chem, 2017)
Square brackets hold non-standard residues; d marks the D form. Peptide text beside a SMILES is read from it. ξ: configuration not given here. ξOrn = NCCCC(N)C(=O)O

Experiments:
Homo sapiens [1] = species on record: Homo sapiens; test: Selectivity ratio of Ki for human NTS1 receptor expressed in CHOK1 cell membrane to Ki for human NTS2 receptor expressed in human 1321N1 cell membranes; type: cell-based
Homo sapiens [2] = species on record: Homo sapiens; test: Selectivity ratio of Ki for human NTS1 receptor expressed in CHOK1 cell membranes to Ki for HA-tagged human NTS1 R212E mutant receptor expressed in HEK293 cell membranes; type: cell-based
Method in brief: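 Ki was taken on two receptors. WT: 15 μg CHO-K1 hNTS1 membrane with 45 pM 125I-[Tyr3]-NT. R212E: HEK293 cells transfected by PEI with HA-tagged hNTS1-R212E, membranes made 48 h later; 50 μg membrane with 130 pM tracer. Both ran in Tris-HCl pH7.5 with 0.2% BSA, 30 min at 25 °C, with filtration and γ-counting. IC50 was converted to Ki by Cheng–Prusoff, and the ratio taken as WT Ki over mutant Ki.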

[3] = biological target: T1, Neurotensin receptor type 2 (Homo sapiens, UniProt O95665); test: Displacement of 125I-[Tyr3]-NT from human NTS2 receptor expressed in human 1321N1 cell membranes after 30 mins by gamma counting analysis
T1 sequence (O95665 whole entry): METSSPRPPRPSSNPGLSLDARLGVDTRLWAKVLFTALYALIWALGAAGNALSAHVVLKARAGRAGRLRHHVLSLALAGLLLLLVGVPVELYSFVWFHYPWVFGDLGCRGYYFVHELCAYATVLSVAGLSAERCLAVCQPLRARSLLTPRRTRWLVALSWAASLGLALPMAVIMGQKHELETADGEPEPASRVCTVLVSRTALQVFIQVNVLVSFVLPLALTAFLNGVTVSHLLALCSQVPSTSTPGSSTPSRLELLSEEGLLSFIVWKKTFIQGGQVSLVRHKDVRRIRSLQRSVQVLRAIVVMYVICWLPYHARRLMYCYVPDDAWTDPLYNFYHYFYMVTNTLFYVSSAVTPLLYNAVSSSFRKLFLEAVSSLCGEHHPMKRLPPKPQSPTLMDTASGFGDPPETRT
Method in brief: (§1)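 Fresh membranes from 1321N1 cells stably expressing hNTS2 (DMEM, 10% FBS, G418). Nonspecific binding defined with 10^-5 M NT[8-13]. Filtration, γ-counting. IC50 converted to Ki via Cheng−Prusoff; mean of at least three experiments.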

[4] = Displacement of 125I-[Tyr3]-NT from HA-tagged human NTS1 R212E mutant receptor expressed in HEK293 cell membranes after 30 mins by gamma counting analysis
Method in brief: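 Membranes from HEK293 cells transfected with human HA-tagged NTS1-R212E (10 μg DNA, PEI), prepared fresh 48 h post-transfection. 50 μg membrane incubated with 130 pM 125I-[Tyr3]-NT in 50 mM Tris-HCl pH 7.5, 0.2% BSA with competitor 10^-11 to 10^-5 M, 30 min at 25 °C. Nonspecific binding defined with 10^-5 M NT[8-13]. Filtration, γ-counting. IC50 converted to Ki via Cheng−Prusoff; at least three experiments.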

[5] = biological target: Neurotensin receptor type 1 (Homo sapiens, UniProt P30989); test: Displacement of 125I-[Tyr3]-NT from human NTS1 receptor expressed in CHOK1 cell membranes after 30 mins by gamma counting analysis
Chain of Neurotensin receptor type 1 (P30989 whole entry): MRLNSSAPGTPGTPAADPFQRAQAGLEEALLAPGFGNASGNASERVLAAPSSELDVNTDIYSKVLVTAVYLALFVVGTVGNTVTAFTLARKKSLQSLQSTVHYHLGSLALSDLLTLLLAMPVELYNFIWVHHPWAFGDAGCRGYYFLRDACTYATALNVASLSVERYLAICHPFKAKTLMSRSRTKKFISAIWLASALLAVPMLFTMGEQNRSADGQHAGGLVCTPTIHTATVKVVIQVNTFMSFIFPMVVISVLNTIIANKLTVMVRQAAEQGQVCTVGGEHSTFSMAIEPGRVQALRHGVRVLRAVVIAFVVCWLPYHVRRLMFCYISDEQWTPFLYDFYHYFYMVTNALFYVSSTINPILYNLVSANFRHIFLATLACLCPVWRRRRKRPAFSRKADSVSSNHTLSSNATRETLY

[6] = biological target: T1, Neurotensin receptor type 2; test: Displacement of 125I-[Tyr3]-NT from human NTS2 receptor
Method in brief: as §1, with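 “G418). 50 μg membrane incubated with 255 pM 125I-[Tyr3]-NT in 50 mM Tris-HCl pH 7.5, 0.2% BSA with competitor 10^-11 to 10^-5 M, 30 min at 25 °C.” for “G418).”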

Ki [3] [nM]	Ki [5] [nM]	Ki [6] [nM]	Molecule	Ratio Ki (Homo sapiens [1])	Ratio Ki (Homo sapiens [2])	Ki [4] [nM]
–	–	–	CC[C@H](C)[C@H](NC(=O)[C@H](Cc1ccc(O)cc1)NC(=O)[C@@H]1CCCN1C(=O)[C@H](CCCNC(=N)N)NC(=O)[C@@H](N)CCCNC(=N)N)C(=O)N[C@@H](CC(C)C)C(=O)O	–	–	4.69
619	> 10000	–	CC[C@H](C)[C@H](NC(=O)C(CCCN)NC(=O)[C@@H]1CCCN1C(=O)[C@H](CCCCN)NC(=O)[C@@H](N)CCCCN)C(=O)N[C@@H](CC(C)C)C(=O)O (stereo partly drawn) (H-KKP[ξOrn]IL-OH)	–	–	–
1600	> 10000	–	H-KKPEIL-OH	–	–	> 10000
474	456	–	H-KKPHIL-OH	0.96	–	–
–	–	0.95	CC[C@H](C)[C@H](NC(=O)[C@H](Cc1ccc(O)cc1)NC(=O)[C@@H]1CCCN1C(=O)[C@H](CCCCN)NC(=O)[C@@H](N)CCCCN)C(=O)N[C@@H](CC(C)C)C(=O)O	–	–	–
4200	> 10000	–	H-KKPDIL-OH	–	–	> 10000

Molecule	Ki [3] [nM]	Ki [5] [nM]	Ki [6] [nM]	Ratio Ki (Homo sapiens [1])	Ratio Ki (Homo sapiens [2])	Ki [4] [nM]
CC[C@H](C)[C@H](NC(=O)[C@H](CCCCN)NC(=O)[C@@H]1CCCN1C(=O)[C@H](CCCCN)NC(=O)[C@@H](N)CCCCN)C(=O)N[C@H](C[Si](C)(C)C)C(=O)O	67	–	–	9.9	5.22	–
CC[C@H](C)[C@H](NC(=O)[C@H](CCCCN)NC(=O)[C@@H]1CCCN1C(=O)[C@H](CCCCN)NC(=O)[C@@H](N)CCCCN)C(=O)N[C@@H](C[Si](C)(C)C)C(=O)O	–	663	–	–	–	127
H-KKPKIL-OH	262	5700	–	21.8	28.6	199
